{"source": "ChEMBL document CHEMBL1671867", "about": "“Novel polymyxin derivatives carrying only three positive charges are effective antibacterial agents” (Antimicrob Agents Chemother, 2008)", "key": {"[1]": {"system": "Escherichia coli", "test": "Antibacterial activity against Escherichia coli IH3080 assessed as growth inhibition at 10 ug after 18 hrs by […]", "type": "functional"}, "[2]": {"system": "Escherichia coli", "test": "Antibacterial activity against Escherichia coli IH3080 assessed as growth inhibition at 10 ug after 18 hrs by […] in presence of 1 ug/ml rifampin", "type": "functional"}, "[3]": {"system": "Serratia marcescens", "test": "Antibacterial activity against Serratia marcescens ATCC 8100 by CLSI M7-A7 agar dilution method", "type": "functional", "how_it_was_run": "(§1)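 Agar dilution on Mueller-Hinton agar with test substance at 0.25 to 32 μg/ml in twofold steps. Spots of about 10^4 CFU applied with a multipoint inoculator.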"}, "[4]": {"system": "Acinetobacter baumannii", "test": "Antibacterial activity against Acinetobacter baumannii ATCC 19606 by CLSI M7-A7 agar dilution method", "type": "functional"}, "[5]": {"system": "Klebsiella pneumoniae", "test": "Antibacterial activity against Klebsiella pneumoniae by CLSI M7-A7 agar dilution method", "type": "functional", "how_it_was_run": "as §1"}, "[6]": {"system": "Escherichia coli", "test": "Antibacterial activity against Escherichia coli IH3080 by CLSI M7-A7 agar dilution method", "type": "functional"}, "[7]": {"system": "Enterobacter cloacae", "test": "Antibacterial activity against Enterobacter cloacae ATCC 23355 by CLSI M7-A7 agar dilution method", "type": "functional"}, "[8]": {"system": "Enterobacter cloacae", "test": "Antibacterial activity against Enterobacter cloacae by CLSI M7-A7 agar dilution method", "type": "functional"}, "[9]": {"system": "Pseudomonas aeruginosa", "test": "Antibacterial activity against Pseudomonas aeruginosa ATCC 27853 by CLSI M7-A7 agar dilution method", "type": "functional", "how_it_was_run": "as §1"}, "[10]": {"system": "Citrobacter freundii", "test": "Antibacterial activity against Citrobacter freundii ATCC 8090 by CLSI M7-A7 agar dilution method", "type": "functional"}, "[11]": {"system": "Klebsiella oxytoca", "test": "Antibacterial activity against Klebsiella oxytoca ATCC 13182 by CLSI M7-A7 agar dilution method", "type": "functional", "how_it_was_run": "as §1"}, "[12]": {"system": "Escherichia coli", "test": "Antibacterial activity against Escherichia coli SC 9252 by CLSI M7-A7 agar dilution method", "type": "functional"}, "[13]": {"system": "Escherichia coli", "test": "Antibacterial activity against Escherichia coli by CLSI M7-A7 agar dilution method", "type": "functional", "how_it_was_run": "as §1"}, "[14]": {"system": "Enterobacter cloacae", "test": "Antibacterial activity against Enterobacter cloacae CCUG52947 by CLSI M7-A7 agar dilution method", "type": "functional"}, "[15]": {"system": "Escherichia coli", "test": "Antibacterial activity against Escherichia coli ATCC […] by CLSI M7-A7 agar dilution method", "type": "functional"}, "[16]": {"system": "Klebsiella pneumoniae", "test": "Antibacterial activity against Klebsiella pneumoniae CCUG45421 by CLSI M7-A7 agar dilution method", "type": "functional", "how_it_was_run": "as §1"}, "[17]": {"system": "Klebsiella oxytoca", "test": "Antibacterial activity against Klebsiella oxytoca CCUG51683 by CLSI M7-A7 agar dilution method", "type": "functional", "how_it_was_run": "as §1"}, "[18]": {"system": "Acinetobacter baumannii", "test": "Antibacterial activity against Acinetobacter baumannii by CLSI M7-A7 agar dilution method", "type": "functional"}, "[19]": {"system": "Candida albicans", "test": "Antibacterial activity against Candida albicans ATCC 28366 by CLSI M7-A7 agar dilution method", "type": "functional"}, "[20]": {"system": "Staphylococcus aureus", "test": "Antibacterial activity against Staphylococcus aureus ATCC 25923 by CLSI M7-A7 agar dilution method", "type": "functional", "how_it_was_run": "as §1"}, "[21]": {"system": "Escherichia coli", "test": "Antibacterial activity against Escherichia coli SC 9253 by CLSI M7-A7 agar dilution method", "type": "functional", "how_it_was_run": "as §1"}, "[22]": {"test": "Inhibition of [3H]gentamicin binding to brush border membrane of renal cortex", "how_it_was_run": "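Brush border membrane vesicles prepared from male albino rat renal cortex by Mg2+-EGTA precipitation. Incubated with 20 μM [3H]gentamicin in 10 mM HEPES pH 7.5 with 300 mM mannitol, with or without compound, 60 min at 4°C. Then filtered, washed, and bound radioactivity counted by scintillation. IC50 fitted with the Hill equation.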"}}, "note": "Bridge positions count the residues as written; N and C are the ends. Square brackets hold non-standard residues; d marks the D form. Peptide text beside a SMILES is read from it. * marks the point of attachment. Octanoyl = CCCCCCCC(=O)*; Dab = NCC[C@H](N)C(=O)O; Abu = CC[C@H](N)C(=O)O"}
{"compound": "CCCCCCCC(=O)N[C@H](C(=O)N[C@@H](CO)C(=O)N[C@H]1CCNC(=O)[C@H]([C@@H](C)O)NC(=O)[C@H](CCN)NC(=O)[C@H](CCN)NC(=O)[C@H](CC(C)C)NC(=O)[C@H](Cc2ccccc2)NC(=O)[C@H](CCN)NC1=O)[C@@H](C)O", "values": [{"measurement": "inhibition zone (IZ)", "setting": "[1]", "value": 80, "unit": "mm2"}, {"measurement": "inhibition zone (IZ)", "setting": "[2]", "value": 230, "unit": "mm2"}]}
{"compound": "POLYMYXIN B", "values": [{"measurement": "MIC", "setting": "[3]", "value": "> 32", "unit": "mg/L"}, {"measurement": "MIC", "setting": "[4]", "value": 1, "unit": "mg/L"}, {"measurement": "MIC", "setting": "[5]", "value": 0.5, "unit": "mg/L"}, {"measurement": "MIC", "setting": "[6]", "value": 0.5, "unit": "mg/L"}, {"measurement": "MIC", "setting": "[7]", "value": 0.5, "unit": "mg/L"}, {"measurement": "MIC", "setting": "[8]", "value": 0.5, "unit": "mg/L"}, {"measurement": "MIC", "setting": "[9]", "value": 1, "unit": "mg/L"}, {"measurement": "MIC", "setting": "[10]", "value": 1, "unit": "mg/L"}, {"measurement": "MIC", "setting": "[11]", "value": 0.5, "unit": "mg/L"}, {"measurement": "MIC", "setting": "[12]", "value": "> 32", "unit": "mg/L"}, {"measurement": "MIC", "setting": "[13]", "value": 0.25, "unit": "mg/L"}, {"measurement": "MIC", "setting": "[14]", "value": 1, "unit": "mg/L"}, {"measurement": "inhibition zone (IZ)", "setting": "[1]", "value": 120, "unit": "mm2"}, {"measurement": "MIC", "setting": "[15]", "value": 1, "unit": "mg/L"}, {"measurement": "MIC", "setting": "[16]", "value": 1, "unit": "mg/L"}, {"measurement": "MIC", "setting": "[17]", "value": 0.5, "unit": "mg/L"}, {"measurement": "MIC", "setting": "[18]", "value": 0.5, "unit": "mg/L"}, {"measurement": "MIC", "setting": "[19]", "value": "> 32", "unit": "mg/L"}, {"measurement": "inhibition zone (IZ)", "setting": "[2]", "value": 125, "unit": "mm2"}, {"measurement": "MIC", "setting": "[20]", "value": "> 32", "unit": "mg/L"}, {"measurement": "MIC", "setting": "[21]", "value": "> 32", "unit": "mg/L"}]}
{"compound": "CCCCCCCC(=O)N[C@@H](CCN)C(=O)N[C@H](C(=O)N[C@@H](CCN)C(=O)N[C@H]1CCNC(=O)[C@H]([C@@H](C)O)NC(=O)[C@H](CCN)NC(=O)[C@H](CC)NC(=O)[C@H](CC(C)C)NC(=O)[C@@H](Cc2ccccc2)NC(=O)[C@H](CC)NC1=O)[C@@H](C)O", "note": "(Octanoyl-[Dab]T[Dab][Dab][Abu][dF]L[Abu][Dab]T; lactam 4-C)", "values": [{"measurement": "inhibition zone (IZ)", "setting": "[1]", "value": 0, "unit": "mm2"}, {"measurement": "inhibition zone (IZ)", "setting": "[2]", "value": 0, "unit": "mm2"}]}
{"compound": "CCCCCCCC(=O)N[C@H](C(=O)N[C@@H](CCN)C(=O)N[C@H]1CCNC(=O)[C@H]([C@@H](C)O)NC(=O)[C@H](CCN)NC(=O)[C@H](CCN)NC(=O)[C@H](CC(C)C)NC(=O)[C@@H](Cc2ccccc2)NC(=O)[C@H](CC)NC1=O)[C@@H](C)O", "note": "(Octanoyl-T[Dab][Dab][Abu][dF]L[Dab][Dab]T; lactam 3-C)", "values": [{"measurement": "inhibition zone (IZ)", "setting": "[1]", "value": 0, "unit": "mm2"}, {"measurement": "inhibition zone (IZ)", "setting": "[2]", "value": 100, "unit": "mm2"}]}
{"compound": "CCCCCCCC(=O)N[C@@H](CCN)C(=O)N[C@H](C(=O)N[C@@H](CCN)C(=O)N[C@H]1CCNC(=O)[C@H]([C@@H](C)O)NC(=O)[C@H](CC)NC(=O)[C@H](CCN)NC(=O)[C@H](CC(C)C)NC(=O)[C@@H](Cc2ccccc2)NC(=O)[C@H](CC)NC1=O)[C@@H](C)O", "note": "(Octanoyl-[Dab]T[Dab][Dab][Abu][dF]L[Dab][Abu]T; lactam 4-C)", "values": [{"measurement": "inhibition zone (IZ)", "setting": "[1]", "value": 0, "unit": "mm2"}, {"measurement": "inhibition zone (IZ)", "setting": "[2]", "value": 10, "unit": "mm2"}]}
{"compound": "CCCCCCCC(=O)N[C@@H](C)C(=O)N[C@H](C(=O)N[C@H](CO)C(=O)N[C@H]1CCNC(=O)[C@H]([C@@H](C)O)NC(=O)[C@H](CCN)NC(=O)[C@H](CCN)NC(=O)[C@H](CC(C)C)NC(=O)[C@H](Cc2ccccc2)NC(=O)[C@H](CCN)NC1=O)[C@@H](C)O", "values": [{"measurement": "inhibition zone (IZ)", "setting": "[1]", "value": 160, "unit": "mm2"}, {"measurement": "inhibition zone (IZ)", "setting": "[2]", "value": 200, "unit": "mm2"}]}
{"compound": "CCCCCCCC(=O)N[C@H](C(=O)N[C@@H](CC)C(=O)N[C@H]1CCNC(=O)[C@H](CC(C)C)NC(=O)[C@H](CCN)NC(=O)[C@H](CCN)NC(=O)[C@H](CC(C)C)NC(=O)[C@@H](Cc2ccccc2)NC(=O)[C@H](CCN)NC1=O)[C@@H](C)O", "note": "(Octanoyl-T[Abu][Dab][Dab][dF]L[Dab][Dab]L; lactam 3-C)", "values": [{"measurement": "inhibition zone (IZ)", "setting": "[1]", "value": 50, "unit": "mm2"}, {"measurement": "inhibition zone (IZ)", "setting": "[2]", "value": 180, "unit": "mm2"}]}
{"compound": "CCCCCCCC(=O)N[C@H](C(=O)N[C@H](C)C(=O)N[C@H]1CCNC(=O)[C@H]([C@@H](C)O)NC(=O)[C@H](CCN)NC(=O)[C@H](CCN)NC(=O)[C@H]([C@@H](C)O)NC(=O)[C@H](Cc2ccccc2)NC(=O)[C@H](CCN)NC1=O)[C@@H](C)O", "values": [{"measurement": "inhibition zone (IZ)", "setting": "[1]", "value": 60, "unit": "mm2"}, {"measurement": "inhibition zone (IZ)", "setting": "[2]", "value": 230, "unit": "mm2"}]}
{"compound": "GENTAMICIN", "values": [{"measurement": "IC50", "setting": "[22]", "value": 90.2, "unit": "µM"}]}
{"compound": "CC(C)C[C@@H]1NC(=O)[C@@H](Cc2ccccc2)NC(=O)[C@H](CCN)NC(=O)[C@@H](NC(=O)[C@H](CCN)NC(=O)[C@@H](N)[C@@H](C)O)CCNC(=O)[C@H]([C@@H](C)O)NC(=O)[C@H](CCN)NC(=O)[C@H](CCN)NC1=O", "note": "[POLYMYXIN B NONAPEPTIDE] (H-T[Dab][Dab][Dab][dF]L[Dab][Dab]T; lactam 3-C)", "values": [{"measurement": "inhibition zone (IZ)", "setting": "[1]", "value": "<=5 mm2"}, {"measurement": "inhibition zone (IZ)", "setting": "[2]", "value": 143, "unit": "mm2"}]}
